How the values were obtained:
MCF7 = assay: Cytotoxicity against human MCF7 cells after 72 hrs by calcein-AM assay; format: functional, cell-based; conditions: MCF7, 72 h
K562 = assay: Cytotoxicity against human K562 cells after 72 hrs by calcein-AM assay; format: functional, cell-based; conditions: K562, 72 h
HCT-116 = assay: Cytotoxicity against human HCT116 cells after 72 hrs by calcein-AM assay; format: functional, cell-based; conditions: HCT-116, 72 h
HeLa = assay: Cytotoxicity against human HeLa cells after 72 hrs by calcein-AM assay; format: functional, cell-based
G-361 [1] = assay: Cytotoxicity against human G361 cells after 72 hrs by calcein-AM assay; format: functional, cell-based; conditions: G-361, 72 h
G-361 [2] = assay: Induction of apoptosis in human G361 cells assessed as caspase-3/7 activation at 2 uM after 24 hrs by fluorescence assay relative to control; format: functional
Outline: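 G361 cells seeded at 20,000 per well overnight, then exposed 24 h to compound at 2 µM final. 3x caspase-3/7 buffer (HEPES pH 7.4, NaCl, KCl, MgCl2, EGTA, NP-40, CHAPS, sucrose, DTT, PMSF) with Ac-DEVD-AMC substrate added; incubated 37 °C, fluorescence read after 4 h at 346/442 nm; activity expressed relative to untreated cells.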

HOS = assay: Cytotoxicity against human HOS cells after 72 hrs by calcein-AM assay; format: functional, cell-based

| SMILES | IC50 (MCF7) | IC50 (K562) | other results |
| --- | --- | --- | --- |
| CC(C)[C@H](NC(=O)c1cc(Cl)ccc1O)C(=O)Nc1ccc(Cl)cc1 | > 10 µM | > 20 µM |  |
| C[C@H](NC(=O)c1ccc(Cl)cc1O)C(=O)Nc1ccc(C(F)(F)F)cc1 | > 12.5 µM | > 12.5 µM |  |
| C[C@@H](NC(=O)c1cc(Cl)ccc1O)C(=O)Nc1ccc(Cl)cc1 | > 20 µM | > 20 µM |  |
| O=C(N[C@@H](CC1CCCCC1)C(=O)Nc1cccc(C(F)(F)F)c1)c1cc(Cl)ccc1O | 2.3 µM | 3.4 µM | IC50 (HCT-116): 1.5 µM; IC50 (HeLa): 1.3 µM; IC50 (G-361 [1]): 1.3 µM; fold change (FC) (G-361 [2]): >10; IC50 (HOS): 3.4 µM |
| Cc1ccc(NC(=O)c2ccc(CN3CCN(C)CC3)cc2)cc1Nc1nccc(-c2cccnc2)n1 [IMATINIB] | > 10 µM | 0.5 µM |  |
| O=C(N[C@H](Cc1ccccc1)C(=O)Nc1ccc(Cl)cc1)c1ccc(Cl)cc1O | > 10 µM | > 10 µM |  |
| Cc1ccc(NC(=O)[C@H](C)NC(=O)c2cc(Cl)ccc2O)cc1 | > 10 µM | > 10 µM |  |
| CC[C@H](CO)Nc1nc(NCc2ccccc2)c2ncn(C(C)C)c2n1 [SELICICLIB] | 12.3 µM |  |  |
| C[C@@H](NC(=O)c1ccc(Cl)cc1O)C(=O)Nc1ccc(Cl)cc1 | > 10 µM | > 10 µM |  |
| CC(C)[C@H](NC(=O)c1ccc(Cl)cc1O)C(=O)Nc1ccc(Cl)cc1 | > 10 µM | > 10 µM |  |
| CC(C)[C@H](NC(=O)c1cc(Cl)ccc1O)C(=O)Nc1ccc(Cl)c(Cl)c1 | > 10 µM | > 10 µM |  |
| O=C(CNC(=O)c1cc(Cl)ccc1O)Nc1cccc(Cl)c1 | > 10 µM | > 10 µM |  |
| C[C@H](NC(=O)c1cc(Cl)ccc1O)C(=O)Nc1cccc(Cl)c1 | > 10 µM | > 10 µM |  |
| CC(C)[C@@H](NC(=O)c1cc(Cl)ccc1O)C(=O)Nc1cccc(Cl)c1 | > 10 µM | > 10 µM |  |
| O=C(N[C@H](Cc1ccccc1)C(=O)Nc1cccc(Cl)c1)c1cc(Cl)ccc1O | 18.4 µM | > 20 µM |  |
| O=C(N[C@@H](Cc1ccccc1)C(=O)Nc1ccc(Cl)cc1)c1ccc(Cl)cc1O | 9.1 µM | > 10 µM |  |
| C[C@H](NC(=O)c1ccc(Cl)cc1O)C(=O)Nc1ccc(Cl)c(Cl)c1 | > 12.5 µM | > 12.5 µM |  |

Source: ChEMBL document CHEMBL2424632, “Substituted 2-hydroxy-N-(arylalkyl)benzamides induce apoptosis in cancer cell lines” (Eur J Med Chem, 2013)
